Experimental data from ChEMBL document CHEMBL2375304, “Synthesis and anticancer activity of novel 2-pyridyl hexahyrocyclooctathieno[2,3-d]pyrimidine derivatives” (2013).

Assays:
Format in all cases: functional
Hs-578T = assay: Growth inhibition of human Hs578T cells at 10^-5 M after 48 hrs by Sulforhodamine B assay relative to control; settings: read-out: GI
Outline: (§1)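 Single-dose screen at 10⁻⁵ M. Cells are preincubated 24 h at 37 °C in 5% CO2, then exposed to the compound, diluted from a DMSO stock into medium with gentamicin, for 48 h. Adherent cells are fixed with cold TCA (final 10%) and suspension cells with TCA (final 16%). Cells are stained with 0.4% SRB in 1% acetic acid and bound dye is read at 515 nm. Percent growth inhibition is taken against control wells and time-zero plates.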

CCRF-CEM = assay: Growth inhibition of human CCRF-CEM cells at 10^-5 M after 48 hrs by Sulforhodamine B assay relative to control; settings: read-out: GI; outline: as §1
ACHN = assay: Growth inhibition of human ACHN cells at 10^-5 M after 48 hrs by Sulforhodamine B assay relative to control; settings: read-out: GI; outline: as §1
[1] = Growth inhibition of human NCI-ADR-RES cells at 10^-5 M after 48 hrs by Sulforhodamine B assay relative to control; settings: read-out: GI
Outline: (§2)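 Single-dose primary screen at 10⁻⁵ M across 49 lines. Cells were plated 24 h beforehand, with a TCA-fixed time-zero plate, then exposed 48 h at 37 °C, 5% CO2. Cells were fixed with cold TCA, stained with SRB and read at 515 nm. Percent growth was calculated against time-zero and untreated-control absorbances.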

MDA-MB-231 = assay: Growth inhibition of human MDA-MB-231 cells at 10^-5 M after 48 hrs by Sulforhodamine B assay relative to control; settings: MDA-MB-231, 48 h, read-out: GI; outline: as §1
A498 = assay: Growth inhibition of human A498 cells at 10^-5 M after 48 hrs by Sulforhodamine B assay relative to control; settings: A498, 48 h, read-out: GI; outline: as §1
SF-268 = assay: Growth inhibition of human SF268 cells at 10^-5 M after 48 hrs by Sulforhodamine B assay relative to control; settings: SF-268, 48 h, read-out: GI; outline: as §2
LOX IMVI = assay: Growth inhibition of human LOXIMVI cells at 10^-5 M after 48 hrs by Sulforhodamine B assay relative to control; settings: read-out: GI; outline: as §1
OVCAR-8 = assay: Growth inhibition of human OVCAR8 cells at 10^-5 M after 48 hrs by Sulforhodamine B assay relative to control; settings: OVCAR-8, 48 h, read-out: GI; outline: as §2
UACC-62 = assay: Growth inhibition of human UACC62 cells at 10^-5 M after 48 hrs by Sulforhodamine B assay relative to control; settings: UACC-62, 48 h, read-out: GI
Outline: (§3)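 Single-dose stage: compound tested at 10⁻⁵ M in the 49-cell-line panel. Cells grew 24 h at 37 °C, 5% CO₂ before drug addition. Drug stock was in DMSO at 400-fold, diluted in medium with gentamicin. After 48 h exposure, adherent cells were fixed with cold TCA (10% final) and stained with 0.4% SRB in 1% acetic acid. Dye was solubilized in 10 mM Tris, read at 515 nm. Growth percentage was taken relative to untreated control and time-zero plates.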

PC-3 = assay: Growth inhibition of human PC3 cells at 10^-5 M after 48 hrs by Sulforhodamine B assay relative to control; settings: PC-3, 48 h, read-out: GI; outline: as §2
NCI-H322M = assay: Growth inhibition of human NCI-H322M cells at 10^-5 M after 48 hrs by Sulforhodamine B assay relative to control; settings: read-out: GI; outline: as §2
U-251 = assay: Growth inhibition of human U251 cells at 10^-5 M after 48 hrs by Sulforhodamine B assay relative to control; settings: U-251, 48 h, read-out: GI; outline: as §3
HOP-62 = assay: Growth inhibition of human HOP62 cells at 10^-5 M after 48 hrs by Sulforhodamine B assay relative to control; settings: HOP-62, 48 h, read-out: GI; outline: as §1

SMILES	inhibition of growth at 10 µM (Hs-578T) [%]	inhibition of growth at 10 µM (CCRF-CEM) [%]	inhibition of growth at 10 µM (ACHN) [%]	inhibition of growth at 10 µM [1] [%]	inhibition of growth at 10 µM (MDA-MB-231) [%]	inhibition of growth at 10 µM (A498) [%]	inhibition of growth at 10 µM (SF-268) [%]	inhibition of growth at 10 µM (LOX IMVI) [%]	inhibition of growth at 10 µM (OVCAR-8) [%]	inhibition of growth at 10 µM (UACC-62) [%]	inhibition of growth at 10 µM (PC-3) [%]	inhibition of growth at 10 µM (NCI-H322M) [%]	inhibition of growth at 10 µM (U-251) [%]	inhibition of growth at 10 µM (HOP-62) [%]
CN1CCN(c2nc(-c3ccccn3)nc3sc4c(c23)CCCCCC4)CC1	6.23	5.41	4.94	22.7	6.82	34.8	-1.9	4.93	-1.5	9.41	15.3	1.03	8.31	-3.13
Clc1nc(-c2ccncc2)nc2sc3c(c12)CCCCCC3	6.64	23.8	-0.47	-6.46	-6.99	37.2	0.85	5.4	-1.87	6.14	0.63	3.46	-0.32	-9.05
